From ChEMBL document CHEMBL1156469 (2007)
Activity calls are given as the source filed them. The calls are words filed in the database; no cut-off is given here.

What was measured:
MC3T3-E1 [1] = assay: Reversal of increase in ER.DNA complex in mouse MC3T3-E1 cells expressing small interfering RNA for FOXA1 protein at 1 uM by RT-PCR; format: functional, cell-based
Osteoblast [2] = assay: Effect on annexin A5 gene expression in rat primary osteoblast cells assessed as expression ratio of treated to untreated control by microarray analysis; format: functional
[3] = molecular target: Forkhead box protein O3 (Homo sapiens) (UniProt O43524); assay: Induction of FOXO3a activity in human MDA-MB-231 cells; format: cell-based
Osteoblast [4] = assay: Effect on procollagen 1 alpha 2 gene expression in rat primary osteoblast cells assessed as expression ratio of treated to untreated control by microarray analysis; format: functional
In short: (§1)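 Resveratrol-treated and vehicle-treated primary osteoblasts were profiled on a mouse osteogenesis-focused cDNA array (GEArray Q series) built to track gene expression during osteogenic differentiation. Each gene's signal in treated cells was expressed as a ratio to untreated control.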

MDA-MB-231 [5] = assay: Antitumor activity against human MDA-MB-231 cells xenografted in SCID mouse orthotropic model assessed as inhibition of 17beta estradiol-induced tumor formation at 10 mg/kg for 2 days; format: functional; parameters: scale not given: the % may be the effect or the level left
In short: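 Tumor cells were inoculated orthotopically into the mammary fat pad of 6-week-old female SCID mice. […] Tumor volume was calculated as LW2/2. Tumor formation was scored as mice with tumors per total (20 per group), and tumor weight as mean ± S.D. Groups were compared by one-way ANOVA with LSD post-hoc comparisons.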

Osteoblast [6] = assay: Effect on ornithine decarboxylase gene expression in rat primary osteoblast cells assessed as expression ratio of treated to untreated control by microarray analysis; format: functional; in short: as §1
Osteoblast [7] = assay: Increase in BMP2 levels in rat primary osteoblast cells at 1 uM by Western blot; format: functional, cell-based; details: TDE = time-dependent effect
In short: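 Osteoblasts treated with 1 μm for the indicated times; lysates resolved by SDS-PAGE, transferred to nitrocellulose, probed with anti-BMP-2, ECL detection.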

[8] = Reversal of induction of BMP2 expression in mouse MC3T3-E1 cells at 1 uM by Western blot in presence of ICI-182780; format: functional, cell-based
Osteoblast [9] = assay: Effect on actin beta gene expression in rat primary osteoblast cells assessed as expression ratio of treated to untreated control by microarray analysis; format: functional
Osteoblast [10] = assay: Effect on scavenger receptor B2 gene expression in rat primary osteoblast cells assessed as expression ratio of treated to untreated control by microarray analysis; format: functional; in short: as §1
MC3T3-E1 [11] = assay: Reversal of increase in ER.DNA complex in mouse MC3T3-E1 cells at 1 uM by RT-PCR in presence of PP2; format: functional, cell-based
In short: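 BMP-2 promoter quantified by real-time PCR (45 cycles, 61 °C anneal), reported as IP-to-input Ct ratio. DN-Src by 3 μg vector, PP2 at 10 μM; ICI182780 and tamoxifen at indicated concentrations.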

MC3T3-E1 [12] = assay: Increase in BMP2 expression in mouse MC3T3-E1 cells expressing pBMP2delta2 mutant at 1 uM after 4 hrs by luciferase method relative to control; format: functional, cell-based
In short: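 MC3T3-E1 cells transfected with BMP-2 promoter–luciferase constructs (full promoter or deletions), treated with 1 μm or vehicle for 4 h; Dual-Luciferase assay; means ± S.D.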

Osteoblast [13] = assay: Effect on insulin-like growth factor 1 gene expression in rat primary osteoblast cells assessed as expression ratio of treated to untreated control by microarray analysis; format: functional; in short: as §1
[14] = Reversal of increase in pBMP2 expression in rat primary osteoblast cells transfected with dominant-negative mutant Src expression vector at 1 uM by luciferase method; format: functional, cell-based
Osteoblast [15] = assay: Effect on MAD homolog 6 gene expression in rat primary osteoblast cells assessed as expression ratio of treated to untreated control by microarray analysis; format: functional
[16] = molecular target: Proto-oncogene tyrosine-protein kinase Src (Mus musculus) (UniProt P05480); assay: Reversal of increase in Src kinase phosphorylation in mouse MC3T3-E1 cells transfected with dominant-negative mutant Src expression vector at 1 uM; format: cell-based
In short: (§2)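 Src phosphorylation, ERα nuclear translocation and BMP-2 protein analysed by Western blot with ECL detection. Three independent experiments.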

Osteoblast [17] = assay: Increase in osteocalcin mRNA levels in rat primary osteoblast cells at 1 uM after 72 hrs by RT-PCR; format: functional, cell-based
In short: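 Cells treated with 1 μm for 72 h; osteocalcin and osteopontin mRNA by RT-PCR, 30 cycles (95/52/72 °C, 1 min each), ethidium bromide–stained agarose gels; repeated at least twice from at least two cDNA preparations.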

Osteoblast [18] = assay: Effect on growth differentiation factor 10 gene expression in rat primary osteoblast cells assessed as expression ratio of treated to untreated control by microarray analysis; format: functional; in short: as §1
[19] = molecular target: Forkhead box protein O3 (Homo sapiens) (UniProt O43524); assay: Reversal of induction of FOXO3a activity in human MDA-MB-231 cells transfected with constitutively activated Akt mutant; format: cell-based
[20] = Reversal of increase in pBMP2 expression in mouse MC3T3-E1 cells expressing small interfering RNA for FOXA1 protein at 1 uM by luciferase method; format: functional, cell-based
Osteoblast [21] = assay: Reversal of increase in ER.DNA complex in rat primary osteoblast cells at 1 uM by RT-PCR in presence of PP2; format: functional, cell-based
MDA-MB-231 [22] = assay: Decrease in Akt activation in human MDA-MB-231 cells expressing FOXO3a-specific small interfering RNA xenografted in nude mice at 10 mg/kg for 2 days; format: functional, organism-based; parameters: dose 10 mg/kg
In short: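 MDA-MB-231 cells were cotransfected with FOXO3a siRNA (pSuper) and pcDNA3 at a 10:1 ratio. Stable pools were selected in 800 μg/ml G418 for 4 weeks, and control siRNA pools were made the same way. […] Akt phosphorylation was then assessed in the primary tumors.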

Osteoblast [23] = assay: Effect on matrix metalloprotease 9 gene expression in rat primary osteoblast cells assessed as expression ratio of treated to untreated control by microarray analysis; format: functional; in short: as §1
Osteoblast [24] = assay: Effect on bone morphogenetic protein receptor 1B gene expression in rat primary osteoblast cells assessed as expression ratio of treated to untreated control by microarray analysis; format: functional
MDA-MB-231 [25] = assay: Reversal of inhibition in anchorage-independent colony formation of human MDA-MB-231 cells transfected with FOXO3a-specific small interfering RNA by soft agar colony forming assay; format: functional, cell-based
MC3T3-E1 [26] = assay: Reversal of induction in nuclear translocation of ERalpha in mouse MC3T3-E1 cells at 1 uM in presence of PP2; format: functional, cell-based; in short: as §2
MC3T3-E1 [27] = assay: Inhibition of TNF-alpha-induced apoptosis in mouse MC3T3-E1 cells after 24 hrs by flow cytometry; format: functional, cell-based
In short: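 Cells washed in PBS, held 30 min in 0.5% Triton X-100/PBS/0.05% RNase A, then propidium iodide (50 μg/ml) added and kept on ice 15–30 min. Apoptosis is the hypodiploid fraction below the G0/G1 peak, by flow cytometry. Run in triplicate and repeated on three occasions.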

T47D = assay: Antiproliferative activity against human T47D cells at 1 uM by flow cytometry; format: functional, cell-based
In short: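 Proliferation was measured by DNA flow cytometry. Incubations were run in triplicate across three separate experiments, and values are means ± S.D.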

Forkhead box protein O3 (Homo sapiens), sequence (O43524 whole entry): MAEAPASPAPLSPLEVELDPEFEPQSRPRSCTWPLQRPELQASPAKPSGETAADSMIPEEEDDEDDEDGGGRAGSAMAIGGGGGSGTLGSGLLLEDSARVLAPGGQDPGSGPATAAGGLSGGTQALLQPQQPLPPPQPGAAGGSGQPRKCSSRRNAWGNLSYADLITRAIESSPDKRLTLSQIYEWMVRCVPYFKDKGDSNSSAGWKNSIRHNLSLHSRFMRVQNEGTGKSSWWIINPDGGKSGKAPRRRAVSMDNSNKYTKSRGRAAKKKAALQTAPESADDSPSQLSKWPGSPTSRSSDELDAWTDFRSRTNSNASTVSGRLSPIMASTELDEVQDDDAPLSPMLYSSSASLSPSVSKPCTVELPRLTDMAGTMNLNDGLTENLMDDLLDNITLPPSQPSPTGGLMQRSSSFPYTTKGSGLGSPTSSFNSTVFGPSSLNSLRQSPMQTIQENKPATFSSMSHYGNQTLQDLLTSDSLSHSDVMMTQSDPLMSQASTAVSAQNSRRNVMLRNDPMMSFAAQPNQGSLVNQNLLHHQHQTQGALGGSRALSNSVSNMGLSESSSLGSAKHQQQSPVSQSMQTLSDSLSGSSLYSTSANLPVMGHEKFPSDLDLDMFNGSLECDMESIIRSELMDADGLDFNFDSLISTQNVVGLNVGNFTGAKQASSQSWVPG
Proto-oncogene tyrosine-protein kinase Src (Mus musculus), sequence (P05480 2-535 limits assumed): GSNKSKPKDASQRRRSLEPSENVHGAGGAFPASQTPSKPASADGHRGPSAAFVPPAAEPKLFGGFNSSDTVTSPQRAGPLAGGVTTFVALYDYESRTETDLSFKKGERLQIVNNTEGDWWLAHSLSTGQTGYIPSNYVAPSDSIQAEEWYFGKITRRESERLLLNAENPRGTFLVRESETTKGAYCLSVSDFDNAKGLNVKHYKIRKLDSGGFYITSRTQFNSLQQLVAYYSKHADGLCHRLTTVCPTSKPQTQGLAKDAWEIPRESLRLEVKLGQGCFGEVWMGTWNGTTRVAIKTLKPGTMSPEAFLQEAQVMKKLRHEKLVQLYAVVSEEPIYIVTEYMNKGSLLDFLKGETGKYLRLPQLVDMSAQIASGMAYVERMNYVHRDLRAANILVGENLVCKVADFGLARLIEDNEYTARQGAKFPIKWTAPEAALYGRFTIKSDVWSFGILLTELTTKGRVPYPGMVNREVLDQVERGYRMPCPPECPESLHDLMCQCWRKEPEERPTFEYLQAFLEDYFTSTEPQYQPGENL

Oc1ccc(/C=C/c2cc(O)cc(O)c2)cc1 [RESVERATROL]
Activity (MC3T3-E1 [1]): Active | Ratio (Osteoblast [2]): 4.02 | Activity [3]: Active | Ratio (Osteoblast [4]): 8.24 | Activity (MDA-MB-231 [5]): 85% | Ratio (Osteoblast [6]): 2.79 | Activity (Osteoblast [7]): tde | Activity [8]: Active | Ratio (Osteoblast [9]): 1 | Ratio (Osteoblast [10]): 0.65 | Activity (MC3T3-E1 [11]): Active | Activity (MC3T3-E1 [12]): inactive | Ratio (Osteoblast [13]): 4.54 | Activity [14]: Active | Ratio (Osteoblast [15]): 0.38 | Activity [16]: Active | Activity (Osteoblast [17]): Active | Ratio (Osteoblast [18]): 0.93 | Activity [19]: Active | Activity [20]: Active | Activity (Osteoblast [21]): Active | Activity (MDA-MB-231 [22]): Active | Ratio (Osteoblast [23]): 0.43 | Ratio (Osteoblast [24]): 2.63 | Activity (MDA-MB-231 [25]): Active | Activity (MC3T3-E1 [26]): Active | Activity (MC3T3-E1 [27]): Active | Activity (T47D): Active
